Sampled rows, rich in hits. Any-hit rate of the full collection: about 5.8%.
PLK1 PBD inh = Plk1 polo box domain binding inhibitors, primary screen, biochemical, fluorescence polarization; Plk1 PBD phosphopeptide binding; inhibition, %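 (tested at about 20 µM)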; hit rate 0.13% among 97,000; AID 693, 2007; in the data active means inhibition above about 34%, passing the limit was not always enough
Target sequence (P53350 whole entry, looked up, the tested form may be a part): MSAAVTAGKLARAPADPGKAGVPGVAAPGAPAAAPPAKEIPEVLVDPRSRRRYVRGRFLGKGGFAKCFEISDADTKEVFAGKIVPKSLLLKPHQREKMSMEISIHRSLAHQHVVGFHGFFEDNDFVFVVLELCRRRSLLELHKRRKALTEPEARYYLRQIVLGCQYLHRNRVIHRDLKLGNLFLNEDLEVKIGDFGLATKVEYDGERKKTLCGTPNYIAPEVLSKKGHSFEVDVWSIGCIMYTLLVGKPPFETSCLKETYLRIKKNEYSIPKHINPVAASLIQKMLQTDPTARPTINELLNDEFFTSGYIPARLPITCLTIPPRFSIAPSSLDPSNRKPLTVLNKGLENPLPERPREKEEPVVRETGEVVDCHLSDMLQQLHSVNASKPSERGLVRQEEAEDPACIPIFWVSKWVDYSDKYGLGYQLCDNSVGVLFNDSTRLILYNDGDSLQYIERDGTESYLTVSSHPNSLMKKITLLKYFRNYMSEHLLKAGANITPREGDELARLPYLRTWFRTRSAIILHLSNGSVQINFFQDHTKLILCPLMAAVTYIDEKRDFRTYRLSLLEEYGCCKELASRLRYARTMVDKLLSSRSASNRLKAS
Rev-RRE block = HIV-1 Rev-RRE binding inhibitors, primary screen, biochemical, FRET, protein-RNA interaction | inhibition, % at 8 µM | Rev peptide-RRE RNA binding | hit rate 0.79% among 97,000;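 active means inhibition above the screen-wide mean plus 3 SD, cut at about 35% in these data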
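Material: labelled RRE RNA duplex and labelled Rev peptide / Buffer or medium: HEPES pH 7.5 salt buffer with EDTA / Compound dosing: single point, 8 µM final nominal compound concentration / Benchmarks: DMSO low control, neomycin B high control / Timing: 5 min preincubation and 15 min binding, 25 °C / Technique: FRET fluorescence readout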
Cav3 T inh = Cav3.2 calcium influx blockers – cell-based, Fluo-4 calcium fluorescence, FDSS, MLSMR library, primary screen | hit rate 4% among 100,000 | Cav3.2-expressing cells; active compounds read low | B-score at 10 µM | Voltage-dependent T-type calcium channel subunit alpha-1H (Homo sapiens), O95180 | AID 449739, 2010;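 active means single-dose well whose peak fluorescence ratio is a statistical outlier from its plate by either plate-standardised score or position-corrected B-score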
Pyk2 oligo antag = antagonists of Pyk2 self-association, primary screen, Q293 cells, FERM NanoBiT luminescence, HTS; hit rate 0.83% among 99,000; z-score (the deposit names both 25 µM and 10 µM); AID 1347419, 2020; active compounds read low; Protein-tyrosine kinase 2-beta (Homo sapiens), Q14289;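 active means Z-score of -3 or lower, scaled per plate to the spread of control and sample wells; inactive means z-score above -3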;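 further: negative z-score means lost luminescence so less FERM oligomerization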
FAK blocker = FAK kinase inhibitors, primary screen, biochemical. hit rate 0.84% among 97,000. biochemical FAK kinase activity assay. inhibition, %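 (tested at 7 µM)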. Focal adhesion kinase 1 (Homo sapiens), Q05397; in the data active means inhibition above about 19%
PLK1 kinase inh = human PLK1 kinase inhibitors, primary screen, biochemical, TR-FRET; Serine/threonine-protein kinase PLK1 (Homo sapiens), P53350; recombinant PLK1 kinase, TR-FRET peptide phosphorylation; inhibition, % at 10 µM; hit rate 0.53% among 97,000; AID 619, 2007;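 active means inhibition of 50% or more in the single-concentration screen; inactive means inhibition below 50%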
A number is an active result; - = inactive; . = not tested or not shown; [ ] = dose if it differs, or a comment.

SMILES	PLK1 PBD inh	Rev-RRE block	Cav3 T inh	Pyk2 oligo antag	FAK blocker	PLK1 kinase inh
Cc1cccc(N2CCN(S(=O)(=O)c3ccc(S(=O)(=O)N4CCCC4)cc3)CC2)c1C	-	-	.	-	-	-
Cc1onc(-c2ccccc2Cl)c1C(=O)Nc1sc2c(c1C#N)CCC2	-	-	-5.39	-	-	-
c1ccc(-c2cn3nc(-c4ccccc4)c(-c4ccccc4)nc3n2)cc1	-	98.3[fluorescence artefact?]	-5.27	-	-	-
Cc1ccc(CN2CCN(CC(=O)NC(C)CCc3ccccc3)C2=O)cc1 (stereo unspecified)	-	-	-5.7	.	-	-
Cc1c(NC(=O)C(C)Sc2nc3ccccc3c(=O)n2CCO)c(=O)n(-c2ccccc2)n1C (stereo unspecified)	-	-	-	-	-	-
CN(C)c1ccc(/C=C2\C(=O)N(c3ccc([N+](=O)[O-])cc3)N=C2N2CCOCC2)cc1	-	-	.	.	20	-
Cn1cccc1Cc1nnc(SCC(=O)Nc2ccc(F)cc2)n1-c1ccc(F)cc1	-	-	-4.2	.	-	-
Cn1cccc1Cc1nnc(SCC(=O)Nc2ccc(Cl)cc2)n1-c1ccc(F)cc1	.	.	-9.8	.	.	.
Cc1ccc(-n2nnnc2SC(C)C(N)=O)c(C)c1 (stereo unspecified)	-	-	-	-	-	-
COc1ccc(C(=O)Nc2ccccc2)cc1S(=O)(=O)Nc1cc(C)on1	-	-	-	-	-	-
COc1cc(NC(=O)C2CCCC2)c(OC)cc1Cl	-	-	-	-	-	-
CCn1c(C(=O)Nc2ccsc2C(=O)OC)cc2sc(Cl)cc21	-	-	-	.	-	-
CC1CCCN(C(=O)CSCC(=O)Nc2nc(-c3cccs3)cs2)C1 (stereo unspecified)	-	-	-5.23	.	-	-
CC(=O)Nc1ccc(S(=O)(=O)Nc2nc3ccccc3nc2N2CCCCCC2)cc1	-	-	-	-	-	-
CC(CCc1ccccc1)NC(=O)CN1CCN(Cc2ccc(Cl)cc2)C1=O (stereo unspecified)	-	-	-8.2	.	-	-
CCOc1ccc(NC(=O)C2CCN(C(=O)NC3CCCCC3)CC2)cc1	-	-	-	-	-	52.0
Cc1ccc(Nc2nnc(SCC(=O)Nc3cccnc3Cl)s2)cc1C	.	.	.	-	.	.
Cc1ccc(C(=O)Nc2cccc(C(F)(F)F)c2)cc1Nc1ncnc2nc[nH]c12	.	.	-	.	.	.
Cc1ccc(-c2cc(C(=O)OCC(=O)Nc3cc(C)on3)c3ccccc3n2)c(C)c1	-	-	-	-	-	-
CC1Cc2ccccc2N1C(=O)CSc1nnc(Cc2ccccc2)n1CCc1ccccc1 (stereo unspecified)	-	-	.	-	-	-
COc1cc2ccccc2c2c1CCCC2=O	-	-	-	-	-	-
COc1ccc(C(=O)O)cc1Nc1cc(C)nc2ncnn12	-	-	-	.	-	-
Cc1cc(C)nc(N(C#N)Cc2ccc(Br)cc2)n1	-	-	-	-3.1	-	-
CCC(=O)Nc1nnc(SCC(=O)c2ccc3c(c2)Cc2ccccc2-3)s1	-	-	-	-	-	-
CC(C)CNS(=O)(=O)c1ccc(CCC(=O)O)cc1	-	-	-	-	-	-
SMILES	PLK1 PBD inh	Rev-RRE block	Cav3 T inh	Pyk2 oligo antag	FAK blocker	PLK1 kinase inh
Cc1ccccc1N/C(SCc1ccc(Cl)cc1)=C(/C#N)C(=O)NCc1ccco1	-	-	-5.5	-	-	-
CCCCNS(=O)(=O)c1ccc(NC(=O)c2c(-c3ccccc3Cl)noc2C)cc1	-	-	-5.72	-	-	-
NC(=S)N=Nc1c(O)n(Cc2ccccc2)c2ccccc12	.	.	.	-	.	.
CCC/C=C(\CCC)C(NC(=O)c1ccc(C(=O)OC)cc1)c1ccc(C(=O)OC)cc1 (stereo unspecified)	.	.	-	.	.	.
O=C(Nc1ccc2c(c1)C(=O)N(CC1CCCO1)C2=O)c1cccc(Br)c1 (stereo unspecified)	-	-	-2.66	-3.15	-	-
Cc1ccc(C)n1-c1ccc(C(=O)NCC2CCCO2)cc1 (stereo unspecified)	-	-	-	-	-	-
CCn1cc(Cl)c(C(=O)N2N=C3/C(=C/c4cccs4)CCCC3C2c2cccs2)n1 (stereo unspecified)	-	-	-5.6	-	-	-
Oc1sc(C=Nc2ccc(F)cc2)c2ccccc12	-	109.4[fluorescence artefact?]	-	-	-	-
COc1ccccc1OC(=O)CN1C(=O)c2ccccc2C1=O	-	-	-	-	-	-
CCc1sc(N(C(=O)Cc2ccccc2)c2ccc(F)cc2)nc1-c1ccccc1	-	-	-5.33	-	-	-
NS(=O)(=O)c1ccc(NC(=O)c2ccccc2C(=O)N2CCCCC2)cc1	-	-	-	-	-	-
COc1ccc(CNC(=O)CN(C(=O)c2cc3sccc3n2C)C2CCCC2)cc1	.	.	-	-	.	.
Cc1cc(N2CCC(C(N)=O)CC2)nc(-c2ccccc2)n1	-	-	-	-	-	-
Cc1ccc(C)c(NC(=O)c2ccc3ccccc3n2)c1	-	-	-	-	-	-
CCOC(=O)C1CCCN(c2c(C(=O)c3ccccc3)cnc3ccc(OC)cc23)C1 (stereo unspecified)	.	.	-6.8	.	.	.
CCCn1c(NCc2cc(OC)ccc2OC)nc2ccccc21	-	-	-4.8	-	-	-
O=C(CN(Cc1ccccc1)S(=O)(=O)c1ccccc1)N/N=C/c1ccc2c(c1)OCO2	-	-	-4.2	-	-	-
COc1ccc(/C(O)=C/C(=O)C(=O)Nc2c(C)n(C)n(-c3ccccc3)c2=O)cc1	-	-	-	-	-	-
O=C(OCc1nc2ccccc2s1)c1cccs1	-	-	-5.2	-	-	-
O=c1c2ccccc2ncn1-c1ccc(Cl)c(Cl)c1	-	-	-	-	-	-
O=C(Nc1ccccc1)N1CCN(Cc2ccc3c(c2)OCO3)CC1	-	-	-5.5	.	-	-
O=C(NCCN1C(=O)C2C3C=CC(C3)C2C1=O)NCc1ccccc1 (stereo unspecified)	-	-	-	.	-	54.2
CC(C)(C)[C@]1(O)CCN2C[C@H]3c4ccccc4CCc4cccc(c43)[C@@H]2C1	.	.	-	.	.	.
O=C(CSc1nc(-c2ccco2)cc(C(F)(F)F)n1)NC1CCCC1	-	-	-	.	-	68.5
Cc1cccc(C2Nc3ccccc3C(=O)N2CCc2ccccc2)n1 (stereo unspecified)	-	-	-	-	-	-
CCCc1ccc(OCc2ccc(C(=O)N3CCN(c4ccccn4)CC3)o2)c(OC)c1	-	-	-4.95	-	-	-
Cc1ccc(-n2nc3c(c2NC(=O)c2c(-c4ccccc4Cl)noc2C)CSC3)cc1	-	-	-6.01	.	-	-
